Data set [1] is described as follows: Plasma clearance in CD rat at a dose of 5 mg/kg given intravenously. In kind it is ADME, organism-based. Particulars: iv. On the set-up: dose 5 mg/kg, route intravenous. In outline: (§1)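 Single intravenous dose in a vehicle of ethanol (10–20%), polyethyleneglycol (10%) and saline. Doses were 5 mg/kg for CD rats (n = 2 per time point), 1 mg/kg for beagles (n = 2) and 5 mg/kg for cynomolgus monkeys (n = 2). Plasma t1/2, plasma clearance and steady-state volume of distribution were derived.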

Data set [2] in a line: Half-life in CD rat at a dose of 5 mg/kg given intravenously. The data set is classed as ADME, organism-based. As to conditions: in vivo, iv. On the set-up: dose 5 mg/kg, route intravenous. In outline: as §1
Data set [3] in a line: Volume of distribution in Beagles dog at a dose of 1 mg/kg given intravenously. Also noted: dose 1 mg/kg, route intravenous. The data set is classed as ADME, organism-based, Canis lupus familiaris. As to conditions: beagle, in vivo, iv, read-out: Distribution. In a few lines:
as §1

Data set [4] can be described thus: Plasma clearance in Cynomolgus monkey at a dose of 5 mg/kg given intravenously. As to conditions: iv. The data set is classed as ADME, organism-based, Macaca fascicularis. On the set-up: dose 5 mg/kg, route intravenous. In a few lines: as §1
Data set [5] in a line: Half-life in Beagles dog at a dose of 1 mg/kg given intravenously. In kind it is ADME, organism-based, Canis lupus familiaris. Also noted: dose 1 mg/kg, route intravenous. As to conditions: beagle, in vivo, iv. In a few lines:
as §1

The nature of data set [6]: Half-life in Cynomolgus monkey at a dose of 5 mg/kg given intravenously. Also noted: dose 5 mg/kg, route intravenous. As to conditions: in vivo, iv. The data set is classed as ADME, organism-based, Macaca fascicularis. In a few lines:
as §1

A short description of data set [7]: Plasma clearance in Beagles dog at a dose of 1 mg/kg given intravenously. As to conditions: beagle, iv. On the set-up: dose 1 mg/kg, route intravenous. In kind it is ADME, organism-based, Canis lupus familiaris. In outline: as §1
Data set [8] concerns Human immunodeficiency virus 1. Briefly: Inhibitory effects on HIV-1 induced syncytium formation in C8166 cells. In kind it is functional, organism-based. Particulars: Human immunodeficiency virus 1, C8166. In outline: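 C8166 cells were infected with HIV-1 RF at moi 1×10^-3 and plated at 10^5 cells/well. Compound in Me2SO was serially diluted in RPMI 1640 from 50 to 0.05 μg/mL. Cells were kept 3–4 days at 37 °C, 5% CO2, and checked daily for syncytia. Syncytia were scored against untreated infected controls, and EC50 was calculated as 50% reduction of cytopathic effect.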

Data set [9] can be described thus: Volume of distribution in Cynomolgus monkey at a dose of 5 mg/kg given intravenously. On the set-up: dose 5 mg/kg, route intravenous. Particulars: in vivo, iv, read-out: Distribution. In kind it is ADME, organism-based, Macaca fascicularis. In a few lines: as §1
The nature of data set [10]: Volume of distribution in CD rat at a dose of 5 mg/kg given intravenously. In kind it is ADME, organism-based. On the set-up: dose 5 mg/kg, route intravenous. Particulars: in vivo, iv, read-out: Distribution. In a few lines:
as §1

Data set [11] deals with MT4. Briefly: Inhibition of cytopathic effect of HIV-1 strain RF in MT-4 cell culture. Particulars: Homo sapiens. In kind it is functional, cell-based. In a few lines:
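MT-4 cells at 10^6 cells/mL in RPMI 1640 were infected with HIV-1 RF at moi 2×10^-3 (5×10^4 cells/well). Compound in Me2SO was diluted in 10-fold steps from 100 to 0.01 μg/mL. Cells were kept 7 days at 37 °C, 5% CO2, then given MTT for 60 min. Acidified 2-propanol was added and A540 read. EC50 for 50% inhibition of formazan conversion is the mean of duplicates; toxicity was assayed at the same concentrations.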
For orientation: Protection from cytopathic effect is a common read-out in antiviral testing.

Structures are written as SMILES.

We go through one compound from ChEMBL document CHEMBL1126854, “A series of penicillin derived C2-symmetric inhibitors of HIV-1 proteinase: synthesis, mode of interaction, and structure-activity relationships” (J Med Chem, 1993).

For orientation: clearance means a measure of how efficiently the substance is removed, as volume per time. What is called half-life is the time in which the quantity being followed falls by half. The EC50 is the midpoint of the concentration-response curve. `CCNC(=O)[C@@H](NC(=O)Cc1ccccc1)[C@@H]1N[C@@H](C(=O)NCCNC(=O)[C@@H]2N[C@@H]([C@H](NC(=O)Cc3ccccc3)C(=O)NCC)SC2(C)C)C(C)(C)S1`: the clearance in [1] was 12 mL/min; in data set [4] it was 200 mL/min; in [7] it was 300 mL/min. For the same compound, the half-life is 5 h in [2], 4 h in [5] and 1.2 h in data set [6]. Besides, the Vd in [3] came out at 50 L; in data set [9], 17 L; in data set [10], 2.8 L. Also, the EC50 in data set [8] is 1.1 µM; in data set [11], 5.4 µM.
